ChEMBL document CHEMBL4680153, “New Spisulosine Derivative promotes robust autophagic response to cancer cells” (Eur J Med Chem, 2020)
Calls of active or inactive are those of the source. The calls are words filed in the database; no cut-off is given here.

Experiments:
A549 = assay: Antiproliferative activity against human A549 cells assessed as reduction in cell growth at 10 uM incubated for 48 hrs by SRB assay relative to control; format: functional
Method in brief: (§1)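 Early-passage cells plated at 40% confluency and left overnight, then exposed to 10 μM compound for 48 h. Growth was measured by sulforhodamine B staining, with absorbance at 510 nm. Percent growth inhibition was calculated against untreated cells.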

MCF7 = assay: Antiproliferative activity against human MCF7 cells assessed as reduction in cell growth at 10 uM incubated for 48 hrs by SRB assay relative to control; format: functional; method in brief: as §1
HT-29 = assay: Antiproliferative activity against human HT-29 cells assessed as reduction in cell growth at 10 uM incubated for 48 hrs by SRB assay relative to control; format: functional; method in brief: as §1
MDA-MB-231 = assay: Antiproliferative activity against human MDA-MB-231 cells assessed as reduction in cell growth at 10 uM incubated for 48 hrs by SRB assay relative to control; format: functional; method in brief: as §1
NCI-H358 = assay: Antiproliferative activity against human NCI-H358 cells assessed as reduction in cell growth at 10 uM incubated for 48 hrs by SRB assay relative to control; format: functional; method in brief: as §1
DLD-1 [1] = assay: Antiproliferative activity against human DLD-1 cells assessed as reduction in cell growth at 10 uM incubated for 48 hrs by SRB assay relative to control; format: functional; method in brief: as §1
DLD-1 [2] = assay: Induction of autophagy in human DLD-1 cells assessed as reduction in cell viability at 7.5 uM incubated for 24 hrs in presence of Bafilomycin-A1 by crystal violet staining based phase contrast microscopic analysis; format: functional
DLD-1 [3] = assay: Induction of apoptosis in human DLD-1 cells assessed as early apoptotic cells at 7.5 uM incubated for 18 hrs by Annexin V-FITC and propidium iodide staining based flow cytometry analysis (reference value: 4.95 %); format: functional
DLD-1 [4] = assay: Induction of apoptosis in human DLD-1 cells assessed as necrotic cells at 7.5 uM incubated for 18 hrs by Annexin V-FITC and propidium iodide staining based flow cytometry analysis (reference value: 4.1 %); format: functional
HL-60 = assay: Cytotoxicity against human HL-60 cell; format: functional, cell-based
KB = assay: Cytotoxicity against human KB cell; format: functional, cell-based
HCT-116 = assay: Cytotoxicity against human HCT-116 cell; format: functional, cell-based
DLD-1 [5] = assay: Induction of apoptosis in human DLD-1 cells assessed as increase in PARP cleavage at 5 to 7.5 uM by Western blot analysis; format: functional, cell-based; conditions: dose 5-7.5 µM
Method in brief: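 DLD-1 cells were treated at 7.5 μM for 18 h and lysed in NP-40 buffer containing protease and phosphatase inhibitors. Protein was quantified by BCA, and equal amounts were run on 15% SDS-PAGE and transferred to PVDF. Cleaved PARP was probed and detected by enhanced chemiluminescence.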

DLD-1 [6] = assay: Induction of apoptosis in human DLD-1 cells assessed as late apoptotic cells at 7.5 uM incubated for 18 hrs by Annexin V-FITC and propidium iodide staining based flow cytometry analysis (reference value: 5.7 %); format: functional
LNCaP = assay: Cytotoxicity against human LNCaP cells assessed as reduction in cell viability incubated for 48 hrs by MTT assay; format: functional, cell-based
PC-3 = assay: Cytotoxicity against human PC-3 cells assessed as reduction in cell viability incubated for 48 hrs by MTT assay; format: functional, cell-based; conditions: PC-3, 48 h
DLD-1 [7] = assay: Induction of apoptosis in human DLD-1 cells assessed as viable cells at 7.5 uM incubated for 18 hrs by Annexin V-FITC and propidium iodide staining based flow cytometry analysis (reference value: 85.2 %); format: functional; conditions: read-out: Activity

SMILES	inhibition at 10 µM (A549) [%]	inhibition at 10 µM (MCF7) [%]	inhibition at 10 µM (HT-29) [%]	inhibition at 10 µM (MDA-MB-231) [%]	inhibition at 10 µM (NCI-H358) [%]	inhibition at 10 µM (DLD-1 [1]) [%]	Activity (DLD-1 [2])	Activity (DLD-1 [3]) [%]	Activity (DLD-1 [4]) [%]	IC50 (HL-60) [nM]	IC50 (KB) [nM]	IC50 (HCT-116) [nM]	Activity (DLD-1 [5])	Activity (DLD-1 [6]) [%]	IC50 (LNCaP) [nM]	IC50 (PC-3) [nM]	viability at 7.5 µM (DLD-1 [7]) [%]
CCCCCCCCCCCCCC[C@H](OCOC)[C@H](CO[Si](c1ccccc1)(c1ccccc1)C(C)(C)C)NC(=O)OC(C)(C)C	15.1	-7.95	-18.8	-28	-2.89	-14.6	–	–	–	–	–	–	–	–	–	–	–
CC(C)(C)OC(=O)N[C@H](CO)CO[Si](c1ccccc1)(c1ccccc1)C(C)(C)C	25.4	28.3	46.2	32.3	53.4	73.5	–	–	–	–	–	–	–	–	–	–	–
CCCCCCCCCCCCCC[C@H](OCOC)[C@H](CN1CCSCC1)NC(=O)OC(C)(C)C	29.9	24	8.57	4.73	22.7	58.5	–	–	–	–	–	–	–	–	–	–	–
CCCCCCCCCCCCCC[C@H](OCOC)[C@H](CO)NC(=O)OC(C)(C)C	25.9	10.2	22	-5.67	18.4	54.8	–	–	–	–	–	–	–	–	–	–	–
CCCCCCCCCCCCCC[C@H](O)[C@H](CN(C(C)C)C(C)C)NC(=O)OC(C)(C)C	22.9	25.3	11.6	-1.17	11.3	34.8	–	–	–	–	–	–	–	–	–	–	–
CCCCCCCCCCCCCC[C@H](OCOC)[C@H](CN(CC)CC)NC(=O)OC(C)(C)C	27.5	25.2	-3.21	0.84	14.9	46.2	–	–	–	–	–	–	–	–	–	–	–
CCCCCCCCCCCCCC[C@H](OCOC)[C@H](CN(CCCC)CCCC)NC(=O)OC(C)(C)C	42.2	27.1	15	22.3	25.1	56	–	–	–	–	–	–	–	–	–	–	–
CCCCCCCCCCCCCC[C@H](O)[C@H](CO[Si](c1ccccc1)(c1ccccc1)C(C)(C)C)NC(=O)OC(C)(C)C	14.6	2.79	-14.4	-37.5	3.11	10.4	–	–	–	–	–	–	–	–	–	–	–
CCCCCCCCCCCCCC[C@H](O)[C@H](CN(CC)CC)NC(=O)OC(C)(C)C	18.5	18.7	–	-1.45	8.37	14.7	–	–	–	–	–	–	–	–	–	–	–
CCCCCCCCCCCCCC[C@H](O)[C@H](Cc1ccc(OC)cc1)NC(=O)OC(C)(C)C	23.4	8.77	-7.41	-16.5	6.37	27.9	–	–	–	–	–	–	–	–	–	–	–
COc1cccc2c1C(=O)c1c(O)c3c(c(O)c1C2=O)C[C@@](O)(C(=O)CO)C[C@@H]3O[C@H]1C[C@H](N)[C@H](O)[C@H](C)O1 [DOXORUBICIN]	80.2	88.5	78.4	80.2	77.5	76.7	–	–	–	–	–	–	–	–	–	–	–
CCCCCCCCCCCCCC[C@H](OCOC)[C@H](CN(C(C)C)C(C)C)NC(=O)OC(C)(C)C	22.6	26.9	19.9	31	26.6	53.9	–	–	–	–	–	–	–	–	–	–	–
CCCCCCCCCCCCCC[C@H](OCOC)[C@H](CN1CCN(C)CC1)NC(=O)OC(C)(C)C	18.2	28	–	24	18.9	31.9	–	–	–	–	–	–	–	–	–	–	–
CCCCCCCCCCCCCC[C@H](OCOC)[C@H](CN1CCCCC1)NC(=O)OC(C)(C)C	19	27.3	14.2	9.84	15.2	43.7	–	–	–	–	–	–	–	–	–	–	–
CCCCCCCCCCCCCCC[C@@H](O)[C@H](C)N	–	–	–	–	–	–	Active	14.2	4.2	100	100	100	Active	3.4	1000	1000	78
CCCCCCCCCCCCCC[C@H](O)[C@H](CN1CCSCC1)NC(=O)OC(C)(C)C	32	30.2	12	6.84	10.8	32.4	–	–	–	–	–	–	–	–	–	–	–
CCCCCCCCCCCCCC[C@H](O)[C@H](CN(CCCC)CCCC)NC(=O)OC(C)(C)C	30	21.5	9.83	-9.61	9.4	23.4	–	–	–	–	–	–	–	–	–	–	–
